Reference: paper PMC6361391 (Chemical communications (Cambridge, England), 2017)
Converted amounts (≈) assume the structure as drawn. Where a SMILES comes first, the peptide text is derived from it. Bridges are numbered along the chain shown (N, C = ends). [ ]: non-standard residue; d: D form. d(aIle) = CC[C@H](C)[C@@H](N)C(=O)O; dNMeF = CN[C@H](Cc1ccccc1)C(=O)O

Legend:
[1] = system: Staphylococcus aureus ATCC 29213; assay type: cell-based
[2] = system: Staphylococcus epidermidis ATCC 14990; assay type: cell-based
[3] = system: Streptococcus salivarius ATCC 13419; assay type: cell-based
[4] = system: Enterococcus durans ATCC 6056; assay type: cell-based
[5] = system: Bacillus subtilis ATCC 6051; assay type: cell-based
[6] = system: Escherichia coli ATCC 10798; assay type: cell-based
[7] = system: Gram-positive bacteria; assay: MIC assays, overall activity across the Gram-positive bacteria; assay type: cell-based; details: overall grade (good, moderate, poor) from the MIC assays
Method in brief: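 Five Gram-positive species, with E. coli as a Gram-negative negative control and the parent natural antibiotic as a positive control. The test compound was tested at 32, 16, 8, 4, 2, 1, 0.5 and 0.25 μg/mL (final), diluted from a 10 mg/mL stock in sterilized DMSO. Minimum inhibitory concentration was the read-out.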

[8] = assay type: physicochemical; details: pH 7.4
[9] = cited from earlier work

Row | Compound | MIC, Staphylococcus aureus ATCC 29213 [1] | MIC, Staphylococcus epidermidis ATCC 14990 [2] | MIC, Streptococcus salivarius ATCC 13419 [3] | MIC, Enterococcus durans ATCC 6056 [4] | MIC, Bacillus subtilis ATCC 6051 [5] | MIC, Escherichia coll ATCC 10798 [6] | antibiotic activity [7] | solubility in PBS buffer [8] | MIC values reported previously ([9]; earlier report of the same group) | antibiotic activity ([9]; lysine scan of Arg10-teixobactin) | loss in activity relative to Arg10-teixobactin ([9]; residues 1 to 5 replaced with a dodecanoyl group)
1 | CC[C@H](C)[C@H](NC(=O)[C@H](NC(=O)[C@@H](CCC(N)=O)NC(=O)[C@H](CO)NC(=O)[C@H](C)NC(=O)[C@@H](Cc1ccccc1)NC)[C@@H](C)CC)C(=O)N[C@@H](CO)C(=O)N[C@H]1C(=O)N[C@@H](C)C(=O)N[C@@H](CCCCN)C(=O)N[C@@H]([C@@H](C)CC)C(=O)O[C@H]1C [Ala2,Lys10-teixobactin] (H-[dNMeF]AS[dQ][d(aIle)]IS[dT]AKI; ester 8-C) | >32 µg/mL | 32 µg/mL (≈ 27.2 µM) | 32 µg/mL (≈ 27.2 µM) | >32 µg/mL | 32 µg/mL (≈ 27.2 µM) | >32 µg/mL | poor | good |  |  | 
2 | CC[C@H](C)[C@H](NC(=O)[C@@H](Cc1ccccc1)NC)C(=O)N[C@@H](C)C(=O)N[C@H](CCC(N)=O)C(=O)N[C@@H](C(=O)N[C@H](C(=O)N[C@@H](CO)C(=O)N[C@H]1C(=O)N[C@@H](C)C(=O)N[C@@H](CCCCN)C(=O)N[C@@H]([C@@H](C)CC)C(=O)O[C@H]1C)[C@@H](C)CC)[C@@H](C)CC [Ala3,Lys10-teixobactin] (H-[dNMeF]IA[dQ][d(aIle)]IS[dT]AKI; ester 8-C) | 0.5 µg/mL (≈ 0.416 µM) | 1 µg/mL (≈ 0.833 µM) | 0.5 µg/mL (≈ 0.416 µM) | 4 µg/mL (≈ 3.33 µM) | 1 µg/mL (≈ 0.833 µM) | >32 µg/mL | good |  |  |  | 
3 | CC[C@H](C)[C@H](NC(=O)[C@@H](Cc1ccccc1)NC)C(=O)N[C@@H](CO)C(=O)N[C@H](CCC(N)=O)C(=O)N[C@@H](C(=O)N[C@@H](C)C(=O)N[C@@H](CO)C(=O)N[C@H]1C(=O)N[C@@H](C)C(=O)N[C@@H](CCCCN)C(=O)N[C@@H]([C@@H](C)CC)C(=O)O[C@H]1C)[C@@H](C)CC [Ala6,Lys10-teixobactin] (H-[dNMeF]IS[dQ][d(aIle)]AS[dT]AKI; ester 8-C) | >32 µg/mL | >32 µg/mL | >32 µg/mL | >32 µg/mL | >32 µg/mL | >32 µg/mL | poor | good |  |  | 
4 | CC[C@H](C)[C@H](NC(=O)[C@@H](Cc1ccccc1)NC)C(=O)N[C@@H](CO)C(=O)N[C@H](CCC(N)=O)C(=O)N[C@@H](C(=O)N[C@H](C(=O)N[C@@H](C)C(=O)N[C@H]1C(=O)N[C@@H](C)C(=O)N[C@@H](CCCCN)C(=O)N[C@@H]([C@@H](C)CC)C(=O)O[C@H]1C)[C@@H](C)CC)[C@@H](C)CC [Ala7,Lys10-teixobactin] (H-[dNMeF]IS[dQ][d(aIle)]IA[dT]AKI; ester 8-C) | >32 µg/mL | 32 µg/mL (≈ 26.7 µM) |  | >32 µg/mL | 32 µg/mL (≈ 26.7 µM) | >32 µg/mL | poor | good |  |  | 
5 | CC[C@H](C)[C@H](NC(=O)[C@@H](Cc1ccccc1)NC)C(=O)N[C@@H](CO)C(=O)N[C@H](CCC(N)=O)C(=O)N[C@@H](C(=O)N[C@H](C(=O)N[C@@H](CO)C(=O)N[C@H]1C(=O)N[C@@H](C)C(=O)N[C@@H](C)C(=O)N[C@@H]([C@@H](C)CC)C(=O)O[C@H]1C)[C@@H](C)CC)[C@@H](C)CC [Ala10-teixobactin] | 1 µg/mL (≈ 0.863 µM) | 4 µg/mL (≈ 3.45 µM) | 1 µg/mL (≈ 0.863 µM) | 8 µg/mL (≈ 6.9 µM) |  | >32 µg/mL | moderate |  |  |  | 
6 | CC[C@H](C)[C@H](NC(=O)[C@@H](Cc1ccccc1)NC)C(=O)N[C@@H](CO)C(=O)N[C@H](C)C(=O)N[C@@H](C(=O)N[C@H](C(=O)N[C@@H](CO)C(=O)N[C@H]1C(=O)N[C@@H](C)C(=O)N[C@@H](CCCCN)C(=O)N[C@@H]([C@@H](C)CC)C(=O)O[C@H]1C)[C@@H](C)CC)[C@@H](C)CC [D-Ala4,Lys10-teixobactin] (H-[dNMeF]IS[dA][d(aIle)]IS[dT]AKI; ester 8-C) | 1 µg/mL (≈ 0.862 µM) | 4 µg/mL (≈ 3.45 µM) | 2 µg/mL (≈ 1.72 µM) |  | 4 µg/mL (≈ 3.45 µM) | >32 µg/mL | moderate | good |  |  | 
7 | CC[C@H](C)[C@H](NC(=O)[C@@H](C)NC(=O)[C@@H](CCC(N)=O)NC(=O)[C@H](CO)NC(=O)[C@@H](NC(=O)[C@@H](Cc1ccccc1)NC)[C@@H](C)CC)C(=O)N[C@@H](CO)C(=O)N[C@H]1C(=O)N[C@@H](C)C(=O)N[C@@H](CCCCN)C(=O)N[C@@H]([C@@H](C)CC)C(=O)O[C@H]1C [D-Ala5,Lys10-teixobactin] (HELM PEPTIDE1{[CN[C@H](Cc1ccccc1)C(=O)[*:2]].I.S.[dQ].[dA].I.S.[C[C@H](O[*:3])[C@@H](N[*:1])C(=O)[*:2]].A.K.I}$PEPTIDE1,PEPTIDE1,8:R3-11:R2$$$V2.0) | >32 µg/mL |  |  | >32 µg/mL |  | >32 µg/mL | poor | good |  |  | 
8 | CC[C@H](C)[C@H](NC(=O)[C@@H](Cc1ccccc1)NC)C(=O)N[C@@H](CO)C(=O)N[C@H](CCC(N)=O)C(=O)N[C@@H](C(=O)N[C@H](C(=O)N[C@@H](CO)C(=O)N[C@H]1C(=O)N[C@@H](C)C(=O)N[C@@H](CCCCN)C(=O)N[C@@H](C)C(=O)O[C@H]1C)[C@@H](C)CC)[C@@H](C)CC [Lys10,Ala11-teixobactin] (H-[dNMeF]IS[dQ][d(aIle)]IS[dT]AKA; ester 8-C) | 4 µg/mL (≈ 3.41 µM) | 8 µg/mL (≈ 6.81 µM) | 2 µg/mL (≈ 1.7 µM) | >32 µg/mL | 8 µg/mL (≈ 6.81 µM) | >32 µg/mL | moderate | good |  |  | 
9 | CC[C@H](C)[C@H](NC(=O)[C@@H](Cc1ccccc1)NC)C(=O)N[C@@H](CO)C(=O)N[C@H](CCC(N)=O)C(=O)N[C@@H](C(=O)N[C@H](C(=O)N[C@@H](CO)C(=O)N[C@H]1C(=O)N[C@@H](C)C(=O)N[C@@H](CCCCN)C(=O)N[C@@H]([C@@H](C)CC)C(=O)O[C@H]1C)[C@@H](C)CC)[C@@H](C)CC [Lys10-teixobactin] | 0.5 µg/mL (≈ 0.411 µM) | 0.5 to 1 µg/mL | 0.5 µg/mL (≈ 0.411 µM) | 2 µg/mL (≈ 1.64 µM) | 1 µg/mL (≈ 0.822 µM) | >32 µg/mL | good |  | 0.25 to 1 µg/mL |  | 
10 | CC[C@H](C)[C@H](NC(=O)[C@@H](C)NC)C(=O)N[C@@H](CO)C(=O)N[C@H](CCC(N)=O)C(=O)N[C@@H](C(=O)N[C@H](C(=O)N[C@@H](CO)C(=O)N[C@H]1C(=O)N[C@@H](C)C(=O)N[C@@H](CCCCN)C(=O)N[C@@H]([C@@H](C)CC)C(=O)O[C@H]1C)[C@@H](C)CC)[C@@H](C)CC [N-Me-D-Ala1,Lys10-teixobactin] | >32 µg/mL | >32 µg/mL | >32 µg/mL | >32 µg/mL | >32 µg/mL | >32 µg/mL | poor | good |  |  | 
11 | Lys3,Arg10-teixobactin |  |  |  |  |  |  |  |  |  | active | 
12 | lipobactin |  |  |  |  |  |  |  |  |  |  | two- to fourfold loss in activity
